Test results as given in ChEMBL document CHEMBL1122773 (1984).
Values after ≈ are worked out from the molar mass of the structure shown.

Legend:
Mus musculus [1] = test: Bioactivity in blood, in Bacteroides fragilis infected mice following subcutaneous dose of 200 mg/kg after 360 mins of bleeding; assay type: functional
In short: (§1)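 On day 7 post-infection, groups of five mice were given a single 200 mg/kg subcutaneous dose and killed at set times. Blood was taken by cardiac puncture and abscesses were excised. Activity was measured by standard microbiological assay.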

Mus musculus [2] = test: Bioactivity in abscess, in Bacteroides fragilis infected mice following subcutaneous dose of 200 mg/kg after 90 mins of bleeding; assay type: functional; in short: as §1
Staphylococcus aureus [3] = test: In vitro antibacterial activity against the aerobic Staphylococcus aureus (Strain UC no.6686); assay type: functional
In short: (§2)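 Broth microdilution in brain/heart infusion broth with twofold drug dilutions. Inoculum was a standardized suspension giving 10⁵ viable cells/mL final. Plates were incubated 20 h at 37 °C. MIC (mcg/mL) = lowest concentration with no visible growth.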

Mus musculus [4] = test: Bioactivity in abscess, in Bacteroides fragilis infected mice following subcutaneous dose of 200 mg/kg after 45 mins of bleeding; assay type: functional; in short: as §1
Staphylococcus aureus [5] = test: In vitro antibacterial activity against the aerobic Staphylococcus aureus (Strain UC no.6692); assay type: functional; in short: as §2
Cutibacterium acnes = test: In vitro antibacterial activity against the anaerobic Propionibacterium acnes(Strain UC no.6575); assay type: functional
In short: (§3)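 Agar dilution with serial twofold drug dilutions in Schaedler broth mixed into molten Wilkens-Chalgren agar. Plates prereduced 3 h under 85% N2/10% H2/5% CO2. Strains grown 48 h on Schaedler agar, suspended to 0.5 McFarland, and 0.001 mL spotted by replicator. All steps done anaerobically. Incubation 48 h at 37 °C. MIC is the least drug inhibiting growth; a faint film or fewer than three colonies scored negative.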

Clostridium tetani = test: In vitro antibacterial activity against the anaerobic Clostridium tetani(Strain UC no.6521); assay type: functional
In short: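 Agar dilution under anaerobic conditions. Serial twofold drug dilutions in Schaedler broth were mixed with molten Wilkins-Chalgren agar. Plates were prereduced 3 h (85% N2, 10% H2, 5% CO2). Strains were grown 48 h on Schaedler agar, suspended to 0.5 McFarland, and 0.001 mL spotted by replicator. Incubation was anaerobic, 37 °C, 48 h.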

Staphylococcus aureus [6] = test: In vitro antibacterial activity against the aerobic Staphylococcus aureus (Strain UC no.6695); assay type: functional; in short: as §2
Staphylococcus aureus [7] = test: In vitro antibacterial activity against the aerobic Staphylococcus aureus (Strain UC no.6694); assay type: functional; in short: as §2
Staphylococcus aureus [8] = test: In vitro antibacterial activity for minimum inhibition concentration (MIC) required to inhibit growth of Staphylococcus aureus; assay type: functional
In short: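 Broth microdilution in brain/heart infusion broth, inoculated with a standardized suspension to a final 10^5 viable cells/mL. Incubation 20 h at 37 °C. MIC read as the lowest concentration preventing visible growth.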

Mus musculus [9] = test: Bioactivity in abscess, in Bacteroides fragilis infected mice following subcutaneous dose of 200 mg/kg after 120 mins of bleeding; assay type: functional; in short: as §1
Mus musculus [10] = test: Bioactivity in blood, in Bacteroides fragilis infected mice following subcutaneous dose of 200 mg/kg after 90 mins of bleeding; assay type: functional; in short: as §1
Mus musculus [11] = test: Bioactivity in abscess, in Bacteroides fragilis infected mice following subcutaneous dose of 200 mg/kg after 15 mins of bleeding; assay type: functional; in short: as §1
Mus musculus [12] = test: Bioactivity in abscess, in Bacteroides fragilis infected mice following subcutaneous dose of 200 mg/kg after 360 mins of bleeding; assay type: functional; in short: as §1
Mus musculus [13] = test: Bioactivity in abscess, in Bacteroides fragilis infected mice following subcutaneous dose of 200 mg/kg after 150 mins of bleeding; assay type: functional; in short: as §1
[14] = test system: Peptoniphilus asaccharolyticus; test: In vitro antibacterial activity against the anaerobic Peptoccus aerogenes (Strain UC no.6319); assay type: functional; in short: as §3
[15] = In vitro antibacterial activity against the aerobic […] I(Strain UC no.41); assay type: functional; in short: as §2
Mus musculus [16] = test: Bioactivity in abscess, in Bacteroides fragilis infected mice following subcutaneous dose of 200 mg/kg after 60 mins of bleeding; assay type: functional; in short: as §1
Mus musculus [17] = test: Bioactivity in abscess, in Bacteroides fragilis infected mice following subcutaneous dose of 200 mg/kg after 30 mins of bleeding; assay type: functional; in short: as §1
Proteus vulgaris = test: In vitro antibacterial activity against the aerobic Proteus vulgaris (Strain UC no.93); assay type: functional; in short: as §2
Staphylococcus aureus [18] = test: In vitro antibacterial activity against the aerobic Staphylococcus aureus (Strain UC no.6691); assay type: functional; in short: as §2
Escherichia coli = test: In vitro antibacterial activity against the aerobic Escherichia coli (Strain UC no.45); assay type: functional; in short: as §2
Mus musculus [19] = test: Bioactivity in blood, in Bacteroides fragilis infected mice following subcutaneous dose of 200 mg/kg after 15 mins of bleeding; assay type: functional; in short: as §1
Staphylococcus aureus [20] = test: In vitro antibacterial activity against the aerobic Staphylococcus aureus (Strain UC no.6696); assay type: functional; in short: as §2
[21] = In vitro antibacterial activity against the aerobic […] (Strain UC no.871); assay type: functional; in short: as §2
Clostridium cadaveris = test: In vitro antibacterial activity against the anaerobic Clostridium cadaveris (Strain UC no.6510); assay type: functional; in short: as §3
[22] = In vitro antibacterial activity against the aerobic Salmonella schottmuelleri (Strain UC no.126); assay type: functional; in short: as §2
Staphylococcus aureus [23] = test: In vitro antibacterial activity against the aerobic Staphylococcus aureus (Strain UC no.6693); assay type: functional; in short: as §2
Mus musculus [24] = test: Bioactivity in blood, in Bacteroides fragilis infected mice following subcutaneous dose of 200 mg/kg after 60 mins of bleeding; assay type: functional; in short: as §1
Staphylococcus aureus [25] = test: In vitro antibacterial activity against the aerobic Staphylococcus aureus (Strain UC no.746); assay type: functional; in short: as §2
Mus musculus [26] = test: Bioactivity in blood, in Bacteroides fragilis infected mice following subcutaneous dose of 200 mg/kg after 30 mins of bleeding; assay type: functional; in short: as §1
Mus musculus [27] = test: Bioactivity in blood, in Bacteroides fragilis infected mice following subcutaneous dose of 200 mg/kg after 45 mins of bleeding; assay type: functional; in short: as §1
[28] = In vitro antibacterial activity against the aerobic […] (Strain UC no.153); assay type: functional; in short: as §2
Mus musculus [29] = test: Bioactivity in blood, in Bacteroides fragilis infected mice following subcutaneous dose of 200 mg/kg after 150 mins of bleeding; assay type: functional; in short: as §1
[30] = In vitro antibacterial activity against the aerobic […] III(Strain UC no.3213); assay type: functional; in short: as §2
Staphylococcus aureus [31] = test: In vitro antibacterial activity against the aerobic Staphylococcus aureus (Strain UC no.570); assay type: functional; in short: as §2
Mus musculus [32] = test: Bioactivity in blood, in Bacteroides fragilis infected mice following subcutaneous dose of 200 mg/kg after 120 mins of bleeding; assay type: functional; in short: as §1
Klebsiella pneumoniae = test: In vitro antibacterial activity against the aerobic Klebsiella pneumoniae (Strain UC no.58); assay type: functional; in short: as §2
Streptococcus pyogenes = test: In vitro antibacterial activity against the aerobic Streptococcus pyogenes (Strain UC no.152)
Staphylococcus aureus [33] = test: In vitro antibacterial activity against the aerobic Staphylococcus aureus (Strain UC no.571); assay type: functional; in short: as §2
Staphylococcus aureus [34] = test: In vitro antibacterial activity against the aerobic Staphylococcus aureus (Strain UC no.6688); assay type: functional; in short: as §2
Staphylococcus aureus [35] = test: In vitro antibacterial activity against the aerobic Staphylococcus aureus (Strain UC no.6675); assay type: functional; in short: as §2
Pseudomonas aeruginosa = test: In vitro antibacterial activity against the aerobic Pseudomonas aeruginosa (Strain UC no.95); assay type: functional; in short: as §2
Staphylococcus aureus [36] = test: In vitro antibacterial activity against the aerobic Staphylococcus aureus (Strain UC no.6689); assay type: functional; in short: as §2
Staphylococcus aureus [37] = test: In vitro antibacterial activity against the aerobic Staphylococcus aureus (Strain UC no.76); assay type: functional; in short: as §2

CCC[C@@H]1C[C@@H](C(=O)N[C@@H]([C@H]2O[C@H](SC)[C@H](O)[C@@H](O)[C@H]2O)[C@H](C)Cl)N(C)C1 [CLINDAMYCIN]
B (Mus musculus [1]): 0.2 ug (g of abscess)-1
A (Mus musculus [2]): 13 ug (g of abscess)-1
MIC (Staphylococcus aureus [3]): 0.05 µg/mL (≈ 0.118 µM)
A (Mus musculus [4]): 26 ug (g of abscess)-1
MIC (Staphylococcus aureus [5]): > 25 µg/mL
MIC (Cutibacterium acnes): < 0.03 µg/mL
MIC (Clostridium tetani): < 0.03 µg/mL
MIC (Staphylococcus aureus [6]): 0.1 µg/mL (≈ 0.235 µM)
MIC (Staphylococcus aureus [7]): > 25 µg/mL
MIC (Staphylococcus aureus [8]): > 25 µg/mL
A (Mus musculus [9]): 9 ug (g of abscess)-1
B (Mus musculus [10]): 4 ug (g of abscess)-1
A (Mus musculus [11]): 16 ug (g of abscess)-1
A (Mus musculus [12]): 3 ug (g of abscess)-1
A (Mus musculus [13]): 8 ug (g of abscess)-1
MIC [14]: < 0.03 µg/mL
MIC [15]: < 0.012 µg/mL
A (Mus musculus [16]): 21 ug (g of abscess)-1
A (Mus musculus [17]): 22 ug (g of abscess)-1
MIC (Proteus vulgaris): > 25 µg/mL
MIC (Staphylococcus aureus [18]): 0.1 µg/mL (≈ 0.235 µM)
MIC (Escherichia coli): > 25 µg/mL
B (Mus musculus [19]): 17 ug (g of abscess)-1
MIC (Staphylococcus aureus [20]): 0.1 µg/mL (≈ 0.235 µM)
MIC [21]: < 0.012 µg/mL
MIC (Clostridium cadaveris): < 0.03 µg/mL
MIC [22]: > 25 µg/mL
MIC (Staphylococcus aureus [23]): 0.05 µg/mL (≈ 0.118 µM)
B (Mus musculus [24]): 12 ug (g of abscess)-1
MIC (Staphylococcus aureus [25]): 0.05 µg/mL (≈ 0.118 µM)
B (Mus musculus [26]): 23 ug (g of abscess)-1
B (Mus musculus [27]): 17 ug (g of abscess)-1
MIC [28]: < 0.012 µg/mL
B (Mus musculus [29]): 1.4 ug (g of abscess)-1
MIC [30]: < 0.012 µg/mL
MIC (Staphylococcus aureus [31]): 0.2 µg/mL (≈ 0.471 µM)
B (Mus musculus [32]): 3 ug (g of abscess)-1
MIC (Klebsiella pneumoniae): 12.5 µg/mL (≈ 29.4 µM)
MIC (Streptococcus pyogenes): < 0.012 µg/mL
MIC (Staphylococcus aureus [33]): 0.2 µg/mL (≈ 0.471 µM)
MIC (Staphylococcus aureus [34]): > 25 µg/mL
MIC (Staphylococcus aureus [35]): 0.05 µg/mL (≈ 0.118 µM)
MIC (Pseudomonas aeruginosa): > 25 µg/mL
MIC (Staphylococcus aureus [36]): 0.05 µg/mL (≈ 0.118 µM)
MIC (Staphylococcus aureus [37]): 0.05 µg/mL (≈ 0.118 µM)
